This note sets out measurements from the EternaBench riboswitch data.

This series concerns MS2 coat protein. The series can be described thus: apparent Kd, MS2 coat protein; higher = weaker binding; RNA-MaP array; FMN 200 µM where present. The procedure, abridged:
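On Illumina sequencing-chip clusters, designs were transcribed by stalled E. coli RNA polymerase and titrated with SNAP-549-labelled MS2 coat protein (0.7 or 1.5 nM, doubling to 3 µM), without and then with constant ligand, in 100 mM Tris-HCl pH 7.5, 80 mM KCl, 4 mM MgCl2, BSA, DTT, yeast tRNA and Tween-20. Apparent Kd is the median of filtered per-cluster curve fits to green signal normalised to red-channel RNA signal and control-cluster median Fmax.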

Setting [1] is: designed as: ON switch for flavin mononucleotide, no ligand.
Setting [2] is: ligand present: flavin mononucleotide, designed as: ON switch for flavin mononucleotide.
[3] abbreviates: designed as: OFF switch for flavin mononucleotide, no ligand.
Setting [4] is: ligand present: flavin mononucleotide, designed as: OFF switch for flavin mononucleotide.

On to “CCGAAUGUCACAGGAUAUGGUCCGGGCACGCGACCAGAAGGGUGAUCUCACAUGAGGAUCACCCAUGUGCAGUUGUUAAGCUGC”, for which the apparent Kd – broadly, a dissociation constant that holds for the conditions of the assay – is 23.8 nM under setting [1] and 106 nM under setting [2].
Take “ACUGGUCGAGGAUAUACAUGAGGAUCACCCAUGUGAUUAGCAGUCCUCGGACUGCAAUGUAGAAGGCGACCAGU”: the “apparent Kd” value is, setting by setting: under setting [3], 370 nM; under setting [4], 842 nM.
“GUAAAACAUGAGGAUCACCCAUGUCAACAAAGUCGAGGAUAUGGGCAAAUAAAAUAAGAACCAGAAGGCGAAUAAG”: the “apparent Kd” value by setting is: under setting [1], 161 nM; under setting [2], 42.6 nM.
As to “UAUUUAAUCAUAGGAUAUAGUGUGUAAUUUGGACUAGAAGGAUGUAACAUGAGGAUCACCCAUGUGGUAAAUGGGAUACAUUCC”, the “apparent Kd” value stood at 125 nM under setting [1] and 132 nM under setting [2].
For the sequence “GUCAGCUCGUGAGGAUAUACAACACUGCUUAGGCAGUGUAUUAAGAUCACAUGAGGAUCACCCAUGUAGAAGGCACGAGCUGAU”, the “apparent Kd” value reads like this: under setting [3], 13.6 nM; under setting [4], 222 nM.
In the case of “GAGACACAUGAGGAUCACCCAUGUGAGGAUAUCCGAAGGACCAAAUUAAGAAUUAAAGGGAGAAGGCACAUAAA”, the “apparent Kd” value reads like this: under setting [3], 27 nM; under setting [4], 25.9 nM.
For “GACAUGAGGAUCACCCAUGUCCCUCCAGAAGGCUGGCGCGCGAAACCGAUCUCGGUUCCGGGCACAGAGGAUAUGGGCGGUUGG”, the “apparent Kd” value is, setting by setting: under setting [1], 198 nM; under setting [2], 26.1 nM.
Take “GUCAGCUCGUGAGGAUAUACAACACUGCUUCGGCAGUGUUUUAAGAUCACAUGAGGAUCACCCAUGUAGAAGGCACGAGCUGAU”: the “apparent Kd” value reads like this: under setting [3], 6.29 nM; under setting [4], 44 nM.
With “CCUCGCUGUUAGAAGGCACCUUCGGCUUUGGCUUUUGGAGUUGGGCGAUGGUGAGGAUAUAACAUGAGGAUCACCCAUGUUCAA”, the “apparent Kd” value under setting [4] came to 65.1 nM.
As to “AAAAAGGCAGGAUAUACAAAAAAGAGAAGAGAGGAGGAGGGACAUGAGGAUCACCCAUGUAGAAGGGCCAAAAA”, the “apparent Kd” value stood at 31.5 nM under setting [3] and 37.4 nM under setting [4].
Regarding “UUAUAUAGUGUGAGGAUAUGCUGGUCCUUGGAUCAGCAGAAGGCACAUGAGGAUCACCCAUGUAAUAUAUUAUU”, the “apparent Kd” value under setting [3] stood at 67.1 nM and the “apparent Kd” value under setting [4] came out at 156 nM.
The corresponding values for “UGUCCAUAGCAGAAGGACAUGAAUAAACAUGAAAACAUGAGGAUCACCCAUGUAGGAUAUGCUAUGGACUAAGAGCGAAAGCUC” are 7.06 nM and 48.1 nM.
Take “GACAUGGUCCAGAAGGGCUAUCUAUUUAAGUACGAUUUAGAACAGCAUAGCAGGAUAUGGCUAACAUGAGGAUCACCCAUGUUC”: the “apparent Kd” value by setting is: under setting [1], 20.5 nM; under setting [2], 9.26 nM.
As for “AAAUAAAUGACUAAGGAUAUAUCAGAGAAAACAUGAGGAUCACCCAUGUAAUAAUAAAAAGGGUGAUAGAAGGUAGUCAACAAACA”, the “apparent Kd” value is 222 nM under setting [1] and 44.5 nM under setting [2].
As for “UAAGAUUAUGUAGGAUAUGGUUAUCUAUGUCUAGUUACUAGACAUAGAUAACCAGAAGGACAUGAGGAUCACCCAUGUUGAAUG”, the “apparent Kd” value is 10.3 nM under setting [3] and 44.4 nM under setting [4].
For “CUUUUGUGAGGAUAUCAGUAGUAAAAAAAUAAAAUUACUACUGAGAAGGCACAUGAGGAUCACCCAUGUUCCUC” the same measures were 30.7 nM and 237 nM.
For “AAAAGAUAAGCAGGAUAUCGAACAACUCAUGGGCUAUGCCAUCCGCACAUGAGGAUCACCCAUGUCGAGAAGGGCUAAGAGUAG” the same measures were 9.82 nM and 25.8 nM.
“GCCAACUUAUGAGGAUAUGGCACCUUAUUGGUGCCAGAAGGCAUGUCUCUUGACAUGAGGAUCACCCAUGUAUUAUAGUUGGCA”: the “apparent Kd” value under setting [1] turned out to be 421 nM and the “apparent Kd” value under setting [2] is 158 nM.
With “UUUUAUAGAACAGGAUAUGUGGGCGGGUCCGACGGGAUCCACCACAUGAGGAUCACCCAUGUGACACAGAAGGGUUCCAGAAAC”, the “apparent Kd” value by setting is: under setting [1], 474 nM; under setting [2], 24.2 nM.
For “ACAGCGGCAGGAUAUGCAUGCUCCGACUUAUGCCGACAAAGACAUGAGGAUCACCCAUGUAGAAGGGCCAGCGG”, the “apparent Kd” value came to 23.1 nM under setting [3] and 22.8 nM under setting [4].
In the case of “AUAAUGAGAGGAUAUACAUGAGGAUCACCCAUGUUAUUAUCACGUCGUGCUCCAUUACGUAGAAGGCUCAUUUA”, the “apparent Kd” value came to 22 nM under setting [3] and 84.1 nM under setting [4].
Turning to “CGGGCGAGAGGAUAUACAUGAGGAUCACCCAUGUGUUUCCAGGCGGUAGCUGUCACGUGUAGAAGGUUUUCCGG”, the “apparent Kd” value is, setting by setting: under setting [3], 18.4 nM; under setting [4], 17.7 nM.
Consider “CAGGCGGAGUCAGGAUAUGCACGGUGGACCCAUAACAUGAGGAUCACCCAUGUUACUACGCCUCAGCAGAAGGGACAACCUCCU”, for which the “apparent Kd” value by setting is: under setting [1], 28.7 nM; under setting [2], 6.21 nM.
Regarding “AGUCGGAGCAGAGGAUAUACAUGAGGAUCACCCAUGUAAAUGGAAGAAGCCUGGAAACAGGCAAUGUAGAAGGCUGCUCCGACA”, the “apparent Kd” value was determined as 132 nM under setting [3] and 708 nM under setting [4].
As to “UAUAUAUAGUAAGGAUAUGUAUUAAUUUGAUAAACAGAAGGUACUGACAUGAGGAUCACCCAUGUUUUAGUGUGGGCAUGUAGA”, the “apparent Kd” value reads like this: under setting [3], 98.9 nM; under setting [4], 164 nM.
For “CCCUCACAUGAGGAUCACCCAUGUCAGGAUAUCUCACAUCAGCCUUAGGCCGAUGUCUAGAGAAGGGACGUAUC”, the “apparent Kd” value runs as follows: under setting [3], 22.7 nM; under setting [4], 30.3 nM.
The corresponding values for “AAAAAGCGAGGAUAUACAAAAGAGCGAAAGCUCAAAAGGAAACAUGAGGAUCACCCAUGUAGAAGGCGCAAGAA” are 21.7 nM and 20.3 nM.
As to “GUGAAGUGAGGAUAUACGAGAGAGGCUGAACCGGACGAGAAGUAGAAGGCACAUGAGGAUCACCCAUGUACGGG”, the “apparent Kd” value under setting [4] worked out at 236 nM.
As to “AAGAUGCGGAUAGGAUAUGGAAAUAAAUAAAGACCAGAAGGAUUGGUCACACAACAUGAGGAUCACCCAUGUGUGUGUUGUGAA”, the “apparent Kd” value under setting [3] was found to be 13.9 nM and the “apparent Kd” value under setting [4] was 10.6 nM.
In the case of “AGGUAGUCAGGAUAUUAUUUUUAGCGGGAUAACGCUGAGGGUGAGAAGGGACAUGAGGAUCACCCAUGUUUUGA”, the “apparent Kd” value by setting is: under setting [3], 258 nM; under setting [4], 191 nM.
Take “UGUGCGUAUGUGAGGAUAUGCUGGUCCUUGGCUCGGCAGAAGGCACAUGAGGAUCACCCAUGUGGUGUCGUACA”: the “apparent Kd” value is, setting by setting: under setting [3], 227 nM; under setting [4], 37.5 nM.
For “UUUUUUAAGUAAGGAUAUCGGUCUUAGUUAGGUCGAGAAGGUACAUGAGGAUCACCCAUGUUGUUUUUUUUUUCUUUUUUUUUU” the same measures were 9.51 nM and 14.1 nM.
For the sequence “GGUGGCGUGAUAACGCUAGAUAUAACAUGAGGAUCACCCAUGUAGGAUAUCCCGCCGAGAGGGCGGGAGAAGGACAACCAAUGG”, the “apparent Kd” value under setting [3] was 40.9 nM and the “apparent Kd” value under setting [4] was found to be 34 nM.
Take “GAGGUAUUCGUAGGAUAUCCGUCGCCACCGUGUGGAGAAGGACGAACAUGAGGAUCACCCAUGUAUCAUGGUGUGGACGCUGUC”: the “apparent Kd” value under setting [3] was 61.8 nM and the “apparent Kd” value under setting [4] stood at 61.7 nM.
For “CCUAAGAAAGGAUAUACACCGGUGGGCCGCUGAAUUCAGCAACAUGAGGAUCACCCAUGUAGAAGGUUUAUGGG”, the “apparent Kd” value under setting [3] is 75.2 nM and the “apparent Kd” value under setting [4] turned out to be 270 nM.
For “ACAUGAGGAUCACCCAUGUAUACAUAGGAUAUUGGUGAUCAGGCAUGUUUUACAGGAUAUGUCUGCGAGAAGGAUGCAAGUUGU”, the “apparent Kd” value turned out to be 633 nM under setting [1] and 346 nM under setting [2].
In the case of “CAGCUGAAAGUCAGGAUAUCUAGAGCUGCGGCUCUAGAGAAGGGACAUGAGGAUCACCCAUGUGAUCACAGCUG”, the “apparent Kd” value by setting is: under setting [3], 1440 nM; under setting [4], 150 nM.
Consider “CAUGAUCAUGUAGGAUAUAUACUGGAAUACAGUAUAGAAGGACAUGAGGAUCACCCAUGUUAUGUGCCUCCAAGUAAGAUCAUG”, for which the “apparent Kd” value under setting [3] turned out to be 18.5 nM and the “apparent Kd” value under setting [4] is 24.7 nM.
For the sequence “AAUCAGCGGAACUUGACAUCCUUACAUGAGGAUCACCCAUGUCAGGAUAUAUGCUCUCGAGCUGCAUAGAAGGGACAUAGUGGG”, the “apparent Kd” value under setting [3] was 37.7 nM and the “apparent Kd” value under setting [4] stood at 56 nM.
As for “GGUGUAGGAGGAUAUACAUGAGGAUCACCCAUGUGGCCACGUUGUAAGAUGACAUUAUGUAGAAGGCUUAGUGG”, the “apparent Kd” value by setting is: under setting [3], 90.4 nM; under setting [4], 89.8 nM.
The corresponding values for “AGUGCGUAUGUGAGGAUAUGCUGGUCCUUGGAUCAGCAGAAGGCACAUGAGGAUCACCCAUGUGGUGUCGUACU” are 253 nM and 27.2 nM.
Regarding “AUGGGCUAAGGAUAUAGACGACGACACAUGAGGAUCACCCAUGUCAGUAAUGGGUCUUGGCUAGAAGGUAGAACCC”, the “apparent Kd” value amounted to 44.5 nM under setting [3] and 72.7 nM under setting [4].
With “CAGGUAUAAGGAUAUACAUAGAUACAGACACAUGUUCAAGUACAUGAGGAUCACCCAUGUAGAAGGUAUAUAUG”, the “apparent Kd” value under setting [3] amounted to 28.8 nM and the “apparent Kd” value under setting [4] was 25.6 nM.
Take “GGACGUCACAUCUACAUGAGGAUCACCCAUGUCUCUUGAUAUGAGGAUAUGUAUACGAAUCGUAUACAGAAGGCAUGGACGUCC”: the “apparent Kd” value is, setting by setting: under setting [1], 26.9 nM; under setting [2], 28.8 nM.
On to “CUGGGCGGAGGAUAUGCGGGUUGGGCUUUUGUUCGGCUGGGACAUGAGGAUCACCCAUGUAGAAGGUUGUUCGG”, for which the “apparent Kd” value under setting [3] came to 168 nM and the “apparent Kd” value under setting [4] was determined as 124 nM.
For “AAUAACAGAGGAUAUACUAUUUUAUGUGUUUGUUAUUUUGAACAUGAGGAUCACCCAUGUAGAAGGCUGAAUAA” the same measures were 25 nM and 27.2 nM.
Consider “AAUAUACAUGAGGAUCACCCAUGUUUUGGUGUAUGAGGAUAUAAAAACAAUUACAUAAAAUUAGAAGGCAUAACUA”, for which the “apparent Kd” value under setting [1] worked out at 28.2 nM and the “apparent Kd” value under setting [2] is 24 nM.
As for “ACUGUUUGAUUCCUCUUUUACAUGAGGAUCACCCAUGUUAUCGAGGAUAUGCAUUAGAGUGUUUAGCAGAAGGCGAUGUAAUUG”, the “apparent Kd” value is 6.51 nM under setting [3] and 20.8 nM under setting [4].
On to “AUUAAUUAAUUAAUACAUGAGGAUCACCCAUGUAAUAAGAUCUAGGAUAUCAGCUCGAAUAGAGCUGAGAAGGAGAUCACAUGU”, for which the “apparent Kd” value runs as follows: under setting [1], 43.4 nM; under setting [2], 35.3 nM.
